Assays:
[1] = tested on: SARS-CoV-2; details: COVID-19 patients; cited from earlier work
[2] = tested on: Vero CCL81 cells; details: 1 μM, 18 h
[3] = tested on: SARS-CoV-2 BetaCoV/Germany/BavPat1/2020; format: cell-based
[4] = tested on: human pneumocyte-like cells; experiment: Pneumocyte-like cell MTT viability assay; format: cell-based; details: 10 μM, 48 h, uninfected
Summary of the method: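 Human pneumocyte-like cells derived from H9 embryonic stem cells, used on day nine of differentiation. An uninfected duplicate set received the same drug concentrations as the antiviral set. After 48 h at 37 °C, viability was read by MTT assay. Viability was expressed as a percentage of the DMSO control, in triplicate.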

[5] = tested on: SARS-CoV-2 S pseudotyped particles; format: cell-based
[6] = tested on: SARS-CoV-2 negative-stranded viral RNA; experiment: In vitro transcribed viral RNA replication assay, negative-stranded RNA RT-qPCR; format: cell-based
[7] = tested on: SARS-CoV-2 BetaCoV/Germany/BavPat1/2020; experiment: Time-of-addition assay in Vero CCL81, plaque assay; format: cell-based
[8] = tested on: SARS-CoV-2 USA-WA1/2020; format: cell-based
[9] = tested on: ACE2; experiment: ACE2 immunoblot analysis in Vero E6; format: cell-based, monkey; details: Vero E6, after 24 h
[10] = tested on: SARS-CoV-1 S pseudotyped particles; format: cell-based
[11] = tested on: SARS-CoV-2 BetaCoV/Germany/BavPat1/2020; format: cell-based; remark: listed apart in the source
[12] = tested on: Vero E6 cells
[13] = tested on: SARS-CoV-2 dsRNA; format: cell-based
[14] = tested on: Vero E6; details: Vero E6, conditions of the antiviral assay, 16 h
[15] = tested on: VSV-G protein pseudotyped particles; format: cell-based, vesicular stomatitis virus
[16] = tested on: HeLa-hACE2; details: HeLa-hACE2, conditions of the antiviral assay, 16 h
[17] = tested on: ocular angiogenic disease models; details: 0.25 mg/kg; cited from earlier work
[18] = tested on: SARS-CoV-2 nucleoprotein and spike protein; format: cell-based
[19] = tested on: SARS-CoV-2 BetaCoV/Germany/BavPat1/2020; format: cell-based; details: effect only at 10 μM, less potent than Apra S4

CC(C)C(=O)OC[C@H]1O[C@@H](n2ccc(NO)nc2=O)[C@H](O)[C@@H]1O [molnupiravir]
reduction of the rate of hospitalizations and death [1]: 30%

CC[C@H](C)[C@H]1C(=O)N2CCC[C@H]2C(=O)O[C@H](C(C)(C)C)C[C@@H](C)C[C@H](O)[C@H](C)C2=N[C@@H](CCC(=O)N[C@@H](Cc3ccc(OC)cc3)C(=O)N(C)[C@@H](C)C(=O)N1C)CS2 [Apra S4, apratoxin S4]
cytotoxic effects (CellTiter-Glo) [2]: not due to cytotoxic effects | SARS-CoV-2 multicycle growth [3]: strongly reduced | virus titers ([3]; […], below limit of detection): < 100 PFU/mL | cytotoxicity in pneumocyte-like cells [4]: No cytotoxicity | viral entry of SARS-CoV-2 S pseudotyped particles (luciferase) [5]: slightly enhanced infection | negative-strand viral RNA [6]: reduced the negative-strand RNA | antiviral activity by time of addition [7]: did not lose its antiviral activity even if added 2 h after infection | viral replication in human pneumocyte-like cells [8]: significantly decreased viral replication | concentration giving decreased ACE2 protein levels [9]: ≥ 1 µM | viral entry of SARS-CoV-1 S pseudotyped particles (luciferase) [10]: slightly enhanced infection | reduction in infectious virus titers in the supernatant [11]: more than 100 fold | cytotoxic effect (WST-8) [12]: No cytotoxic effect was observed | dsRNA intermediates in infected cells [13]: strongly reduced | cytotoxicity [14]: Cytotoxicity was not observed | VSV-G-mediated entry [15]: None of the compounds impacted | cytotoxicity [16]: Cytotoxicity was not observed | efficacy in ocular angiogenic disease models in vivo [17]: exquisite efficacy | toxicity in ocular angiogenic disease models in vivo [17]: without toxicity or histological abnormalities | nucleoprotein signal intensity in infected cells [18]: increased | number of infected cells (N or S positive) [18]: significantly reduced number of infected cells | spike protein staining intensity in infected cells [18]: significantly reduced | viral protein expression at the cell surface (nucleoprotein and spike) [18]: inhibitory effect of Apra S4 was even more pronounced

CC1(C)C(N(O)C(=O)Nc2ccc(Cl)cc2)N(c2ccc(Cl)cc2)C(=O)N1CC(=O)N/N=C/C=C/c1ccc([N+](=O)[O-])o1 (stereo not drawn) [Eeyarestatin I, eeyarestatin I]
SARS-CoV-2 growth [19]: inhibited SARS-CoV-2 in a dose-dependent manner

CCC(CC)COC(=O)[C@H](C)N[P@](=O)(OC[C@H]1O[C@@](C#N)(c2ccc3c(N)ncnn23)[C@H](O)[C@@H]1O)Oc1ccccc1 [remdesivir, reference compound]
SARS-CoV-2 multicycle growth [3]: less potent | cytotoxicity in pneumocyte-like cells [4]: No cytotoxicity

Cc1cccc(/C=N/Nc2cc(N3CCOCC3)nc(OCCc3ccccn3)n2)c1 [Apilimod, apilimod, reference compound]
viral entry of SARS-CoV-2 S pseudotyped particles (luciferase) [5]: inhibited viral entry | viral entry of SARS-CoV-1 S pseudotyped particles (luciferase) [10]: inhibited viral entry | cytotoxic effect (WST-8) [12]: No cytotoxic effect was observed | VSV-G-mediated entry [15]: None of the compounds impacted
